Test results from ChEMBL document CHEMBL4177768, “Synthesis and Biological Evaluation of Derivatives of Indoline as Highly Potent Antioxidant and Anti-inflammatory Agents” (J Med Chem, 2018).
Calls of active or inactive are those of the source. No cut-off for these calls is given here.

Experiments:
[1] = tested on: Mus musculus; assay: Acute toxicity in Balb/C mouse assessed as change in activity at 100 umol/kg, sc measured over 72 hrs; type: organism-based; conditions: in vivo
Outline: (§1)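 Male Balb/C mice, 24-28 g, groups of 3; single sc injection of compound at 100 μmoles/kg or saline (1 mL/100 g). Food and water intake, body weight and general activity monitored over 72 h against saline-injected animals.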

[2] = tested on: RAW264.7; assay: Cytoprotective activity against H2O2-induced oxidative stress in mouse RAW264.7 cells assessed as decrease in caspase-3 activity at 1 pM incubated for 4 hrs prior to H2O2 addition measured after 90 mins by caspase-GloR reagent-based luminescence assay relative to control; type: functional; design: scale not given: the % may be the effect or the level left
Outline: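 RAW 264.7 macrophages were pretreated with compound (1 pM or 1 nM) 4 h before H2O2 100 µM. Medium was replaced with fresh DMEM after 90 min and plates were incubated overnight. Caspase-Glo 3/7 reagent was added and luminescence read after 30 min at room temperature. Mean ± SD, 4-6 replicates.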

[3] = tested on: Mus musculus; assay: Antiinflammatory activity in Balb/C mouse assessed as reduction in LPS-induced IL6 production in liver at 0.1 to 10 umol/kg, sc administered LPS 15 mins post compound treatment measured after 4 hrs by ELISA; type: functional, organism-based
[4] = tested on: Mus musculus; assay: Antiinflammatory activity in Balb/C mouse assessed as reduction in LPS-induced IL6 production in brain at 0.1 to 10 umol/kg, sc administered LPS 15 mins post compound treatment measured after 4 hrs by ELISA; type: functional, organism-based
[5] = tested on: Mus musculus; assay: Acute toxicity in Balb/C mouse assessed as change in food intake at 100 umol/kg, sc measured over 72 hrs; type: organism-based; conditions: in vivo; outline: as §1
[6] = tested on: Mus musculus; assay: Acute toxicity in Balb/C mouse assessed as change in water intake at 100 umol/kg, sc measured over 72 hrs; type: organism-based; conditions: in vivo; outline: as §1
[7] = tested on: Mus musculus; assay: Acute toxicity in Balb/C mouse assessed as change in body weight at 100 umol/kg, sc measured over 72 hrs; type: organism-based; conditions: in vivo; outline: as §1
[8] = tested on: Mus musculus; assay: Antiinflammatory activity in Balb/C mouse assessed as reduction in LPS-induced IL6 production in spleen at 0.1 to 10 umol/kg, sc administered LPS 15 mins post compound treatment measured after 4 hrs by ELISA; type: functional, organism-based
Outline: (§2)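 Male Balb/C mice, 7-8 weeks old, given compound sc (0.1, 1 or 10 µmoles/kg) or saline. LPS 10 mg/kg was given ip 15 min later, and mice were killed 4 h after that. Spleens were homogenized in PBS with protease inhibitor and centrifuged at 14,000 g, 4 °C. Cytokines in plasma and tissue supernatants were measured by ELISA, with protein by BCA. Dexamethasone 5.6 µmoles/kg was the reference. n = 8-10 mice per treatment.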

[9] = tested on: RAW264.7; assay: Antiinflammatory activity in mouse RAW264.7 cells assessed as reduction in LPS-induced TNF-alpha production at 1 nM incubated for 2 hrs prior to LPS challenge measured after 8 hrs by ELISA; type: functional; design: scale not given: the % may be the effect or the level left
Outline: (§3)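 RAW 264.7 macrophages were plated at 1×10^5 per well, grown overnight and washed with PBS. Compounds in water (final 1 pM-100 nM, medium with 2% FCS) were added 2 h at 37 °C before E. coli 0111:B4 LPS, 2.5 µg/mL. TNF-α was sampled at 8 h; IL-6 and nitrite (Griess) at 24 h. ELISA was used for cytokines. Values are % of the LPS + medium value in each experiment. Budesonide was the reference. 2-3 experiments, 6 wells per concentration.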

[10] = tested on: RAW264.7; assay: Antiinflammatory activity in mouse RAW264.7 cells assessed as reduction in LPS-induced nitric oxide production at 1 pM to 100 nM incubated for 2 hrs prior to LPS challenge measured after 24 hrs by Griess assay; type: functional, cell-based; outline: as §3
[11] = tested on: RAW264.7; assay: Antiinflammatory activity in mouse RAW264.7 cells assessed as reduction in LPS-induced TNF-alpha production at 1 pM to 100 nM incubated for 2 hrs prior to LPS challenge measured after 8 hrs by ELISA; type: functional, cell-based; outline: as §3
[12] = tested on: Mus musculus; assay: Antiinflammatory activity in Balb/C mouse assessed as reduction in LPS-induced TNF-alpha production in plasma at 0.1 to 10 umol/kg, sc administered LPS 15 mins post compound treatment measured after 4 hrs by ELISA; type: functional, organism-based; outline: as §2
[13] = tested on: Mus musculus; assay: Antiinflammatory activity in Balb/C mouse assessed as reduction in LPS-induced IL6 production in plasma at 0.1 to 10 umol/kg, sc administered LPS 15 mins post compound treatment measured after 4 hrs by ELISA; type: functional, organism-based; outline: as §2
[14] = tested on: Mus musculus; assay: Antiinflammatory activity in Balb/C mouse assessed as reduction in LPS-induced TNF-alpha production in spleen at 0.1 to 10 umol/kg, sc administered LPS 15 mins post compound treatment measured after 4 hrs by ELISA; type: functional, organism-based; outline: as §2
[15] = tested on: RAW264.7; assay: Antiinflammatory activity in mouse RAW264.7 cells assessed as reduction in LPS-induced IL-6 production at 1 nM incubated for 2 hrs prior to LPS challenge measured after 24 hrs by ELISA; type: functional; design: scale not given: the % may be the effect or the level left; outline: as §3
[16] = tested on: RAW264.7; assay: Antiinflammatory activity in mouse RAW264.7 cells assessed as reduction in LPS-induced nitric oxide production at 1 nM incubated for 2 hrs prior to LPS challenge measured after 24 hrs by Griess assay; type: functional; design: scale not given: the % may be the effect or the level left; outline: as §3
[17] = tested on: RAW264.7; assay: Cytoprotective activity against H2O2-induced oxidative stress in mouse RAW264.7 cells assessed as decrease in LDH release at 1 pM incubated for 2 hrs prior to H2O2 addition by colorimetric assay relative to control; type: functional; design: scale not given: the % may be the effect or the level left
Outline: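 RAW 264.7 cells were seeded and pretreated with compound before H2O2 100 µM, in serum-free medium. Collected medium was centrifuged and incubated with reaction mix 30 min at room temperature. LDH was measured as NADH formation by colorimetric read at 490 nm. n = 8-10 replicates per concentration.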

[18] = tested on: RAW264.7; assay: Cytoprotective activity against H2O2-induced oxidative stress in mouse RAW264.7 cells assessed as cell viability at 1 pM incubated for 2 hrs prior to H2O2 addition measured after 24 hrs by MTT assay (reference value: 68 to 72.8%); type: functional; conditions: read-out: Activity
[19] = Cytotoxicity against mouse RAW264.7 cells assessed as cell viability at 10^-8 M after 24 hrs by MTT assay relative to control; type: cell-based; conditions: read-out: Activity
Outline: (§4)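 RAW 264.7 cells, seeded at 1×10^4 cells/mL and incubated 24 h, were exposed to compound from 1 pM to 100 nM. Viability was read by MTT (final 0.5 mg/mL, 1 h at 37 °C), with formazan dissolved in DMSO and OD at 570 nm. Results are compared with medium-only cells.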

[20] = Cytotoxicity against mouse RAW264.7 cells assessed as cell viability at 10^-7 M after 24 hrs by MTT assay relative to control; type: cell-based; conditions: read-out: Activity; outline: as §4
[21] = Cytotoxicity against mouse RAW264.7 cells assessed as cell viability at 10^-9 M after 24 hrs by MTT assay relative to control; type: cell-based; conditions: read-out: Activity; outline: as §4
[22] = Cytotoxicity against mouse RAW264.7 cells assessed as cell viability at 10^-11 M after 24 hrs by MTT assay relative to control; type: cell-based; conditions: read-out: Activity; outline: as §4
[23] = Cytotoxicity against mouse RAW264.7 cells assessed as cell viability at 10^-10 M after 24 hrs by MTT assay relative to control; type: cell-based; conditions: read-out: Activity; outline: as §4
[24] = Cytotoxicity against mouse RAW264.7 cells assessed as cell viability at 10^-12 M after 24 hrs by MTT assay relative to control; type: cell-based; conditions: read-out: Activity; outline: as §4
[25] = tested on: RAW264.7; assay: Cytoprotective activity against H2O2-induced oxidative stress in mouse RAW264.7 cells assessed as decrease in LDH release at 1 pM incubated for 2 hrs prior to H2O2 addition by colorimetric assay relative to control; design: scale not given: the % may be the effect or the level left
[26] = tested on: RAW264.7; assay: Antiinflammatory activity in mouse RAW264.7 cells assessed as reduction in LPS-induced nitric oxide production at 10 pM incubated for 2 hrs prior to LPS challenge measured after 24 hrs by Griess assay; type: functional; design: scale not given: the % may be the effect or the level left; outline: as §3
[27] = tested on: RAW264.7; assay: Antiinflammatory activity in mouse RAW264.7 cells assessed as reduction in LPS-induced IL-6 production at 10 pM incubated for 2 hrs prior to LPS challenge measured after 24 hrs by ELISA; type: functional; design: scale not given: the % may be the effect or the level left; outline: as §3
[28] = tested on: RAW264.7; assay: Antiinflammatory activity in mouse RAW264.7 cells assessed as reduction in LPS-induced TNF-alpha production at 10 pM incubated for 2 hrs prior to LPS challenge measured after 8 hrs by ELISA; type: functional; design: scale not given: the % may be the effect or the level left; outline: as §3
[29] = tested on: RAW264.7; assay: Antiinflammatory activity in mouse RAW264.7 cells assessed as reduction in LPS-induced IL-6 production at 100 pM incubated for 2 hrs prior to LPS challenge measured after 24 hrs by ELISA; type: functional; design: scale not given: the % may be the effect or the level left; outline: as §3
[30] = tested on: RAW264.7; assay: Antiinflammatory activity in mouse RAW264.7 cells assessed as reduction in LPS-induced nitric oxide production at 100 pM incubated for 2 hrs prior to LPS challenge measured after 24 hrs by Griess assay; type: functional; design: scale not given: the % may be the effect or the level left; outline: as §3
[31] = tested on: Mus musculus; assay: Antiinflammatory activity in Balb/C mouse assessed as reduction in LPS-induced TNF-alpha production in plasma at 0.1 umol/kg, sc administered LPS 15 mins post compound treatment measured after 4 hrs by ELISA; type: functional, organism-based; outline: as §2
[32] = tested on: Mus musculus; assay: Antiinflammatory activity in Balb/C mouse assessed as reduction in LPS-induced IL6 production in plasma at 0.1 umol/kg, sc administered LPS 15 mins post compound treatment measured after 4 hrs by ELISA; type: functional, organism-based; outline: as §2
[33] = tested on: Mus musculus; assay: Antiinflammatory activity in Balb/C mouse assessed as reduction in LPS-induced TNF-alpha production in spleen at 0.1 umol/kg, sc administered LPS 15 mins post compound treatment measured after 4 hrs by ELISA; type: functional, organism-based; outline: as §2
[34] = tested on: Mus musculus; assay: Antiinflammatory activity in Balb/C mouse assessed as reduction in LPS-induced IL6 production in spleen at 0.1 umol/kg, sc administered LPS 15 mins post compound treatment measured after 4 hrs by ELISA; type: functional, organism-based; outline: as §2
[35] = tested on: Mus musculus; assay: Antiinflammatory activity in Balb/C mouse assessed as reduction in LPS-induced IL6 production in brain at 0.1 umol/kg, sc administered LPS 15 mins post compound treatment measured after 4 hrs by ELISA; type: functional, organism-based

Compound | Activity [1] | Activity [3] | Activity [5] | Activity [6] | Activity [7] | Activity [10] | Activity [11] | Activity [17] [%] | viability at 1 pM [18] [%] | viability at 24 h, 0.01 µM [19] [%] | viability at 24 h, 0.1 µM [20] [%] | viability at 24 h, 0.001 µM [21] [%] | viability at 24 h, 1e-05 µM [22] [%] | viability at 24 h, 0.0001 µM [23] [%] | viability at 24 h, 1e-06 µM [24] [%] | Activity [25] [%] | Activity [26] [%] | Activity [27] [%] | Activity [28] [%] | also measured
CC(C)NCCCN1CCc2ccccc21.Cl.Cl | Non-Toxic | Dose-dependent effect | Non-Toxic | Non-Toxic | Non-Toxic | Dose-dependent effect | Dose-dependent effect | 16 | 98.5 | 90.9 | 91.9 | 92.1 | 102 | 99.2 | 93.3 | 16 |  |  |  | Activity [2]: 60%; Activity [4]: Dose-dependent effect; Activity [8]: Dose-dependent effect; Activity [9]: 50%; Activity [12]: Dose-dependent effect; Activity [13]: Dose-dependent effect; Activity [14]: Dose-dependent effect; Activity [15]: 50%; Activity [16]: 50%
COC(=O)CCN1CCc2cc(Cl)ccc21.Cc1ccc(S(C)(=O)=O)cc1 |  |  |  |  |  | Active | Active |  | 89.7 | 107 | 105 | 104 | 106 | 104 | 108 |  | 50 | 50 | 50 | 
CC(C)NC(=O)CCN1CCc2ccccc21.Cl | Non-Toxic | inactive | Non-Toxic | Non-Toxic | Non-Toxic |  |  | 16 | 93.7 |  |  |  |  |  |  | 16 | 50 | 50 | 50 | Activity [29]: 50%; Activity [30]: 50%; Activity [31]: Active; Activity [32]: Active; Activity [33]: Active; Activity [34]: Active; Activity [35]: Active
